Data as given in ChEMBL document CHEMBL4049439, “Synthesis and Characterization of Tetrahydropyran-Based Bacterial Topoisomerase Inhibitors with Antibacterial Activity against Gram-Negative Bacteria” (J Med Chem, 2017).
Converted amounts (≈) assume the structure as drawn.

Legend:
[1] = Inhibition of wild-type Acinetobacter baumannii DNA topoisomerase-4 mediated supercoiled pBR322 DNA relaxation by ethidium bromide based agarose gel electrophoresis
[2] = Lipophilicity, log D of the compound at pH 7.4; format: physicochemical; conditions: buffer
hERG (KCNH2) [3] = target: T1, hERG (KCNH2) (Homo sapiens, UniProt Q12809); assay: Inhibition of human ERG assessed as reduction of K+ current at 30 uM
How it was run: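 hERG K+ channel current reduction measured at 30 μM compound concentration.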

Cavia porcellus [4] = assay: Cardiotoxicity in Dunkin-Hartley guinea pig assessed as free plasma concentration causing effect on mean arterial pressure administered as iv at 3 mg/kg for first 20 mins of infusion followed by 10 mg/kg for second 20 mins of infusion followed by 30 mg/kg for third 20 mins of infusion by LC-MS/MS analysis; format: toxicity, organism-based; conditions: in vivo
How it was run: (§1)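 Anesthetized guinea pigs received 3, 10 and 30 mg/kg iv over three consecutive 20 min periods. MAP, HR and ECG intervals (PR, QRS, RR, QT) recorded continuously. Blood drawn at the end of each period for drug levels. Value is the lowest plasma concentration differing from vehicle-treated animals. Free level uses unbound fraction from rapid equilibrium dialysis of guinea pig plasma.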

Pseudomonas aeruginosa [5] = assay: Antibacterial activity against Pseudomonas aeruginosa ATCC 27853 by CLSI broth microdilution method; format: functional
Citrobacter freundii = assay: Antibacterial activity against Citrobacter freundii by CLSI broth microdilution method; format: functional
Streptococcus pneumoniae = assay: Antibacterial activity against Streptococcus pneumoniae by CLSI broth microdilution method; format: functional
Staphylococcus aureus [6] = assay: Antibacterial activity against Staphylococcus aureus by CLSI broth microdilution method; format: functional
[7] = Cardiotoxicity against human induced pluripotent stem cell-derived cardiomyocytes assessed as total drug concentration causing effect on spontaneous rhythm after 5 to 60 mins by Fluo-4 dye based fluorescence assay; format: toxicity; conditions: cardiac muscle cell
How it was run: (§2)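 Spontaneous beating rhythm of human iPSC-derived cardiomyocytes monitored. Reported value is the lowest active concentration, free or total. Free/total conversion corrected for 20% serum in the test solution.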

[8] = Inhibition of wild-type Acinetobacter baumannii DNA gyrase supercoiling activity using relaxed pBR322 DNA as substrate by ethidium bromide based agarose gel electrophoresis
Klebsiella pneumoniae = assay: Antibacterial activity against Klebsiella pneumoniae by CLSI broth microdilution method; format: functional
[9] = Volume of distribution at steady state in Wistar rat at 10 mg/kg, iv by LC-MS/MS analysis; format: ADME, organism-based; conditions: in vivo, read-out: Vdss
How it was run: (§3)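 Rats received a single intravenous dose of 10 or 1 mg/kg depending on the compound. Clearance, unbound clearance, Vdss, terminal half-life and dose-normalized AUC were derived from plasma exposure, with unbound fraction (fu) reported for this species.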

Rattus norvegicus [10] = assay: Dose normalized AUC in Wistar rat at 10 mg/kg, iv by LC-MS/MS analysis; format: ADME, organism-based; conditions: in vivo
How it was run: (§4)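 Rats dosed iv at 10 mg/kg or 1 mg/kg. Dose-normalized AUC (μg·h/(mL·dose)) and its unbound counterpart derived via fraction unbound. Clearance, unbound clearance, Vdss and half-life also derived.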

[11] = Cardiotoxicity against human induced pluripotent stem cell-derived cardiomyocytes assessed as free drug concentration causing inhibition of spontaneous rhythm after 5 to 60 mins by Fluo-4 dye based fluorescence assay; format: toxicity; conditions: cardiac muscle cell; how it was run: as §2
[12] = Fraction unbound in Dunkin-Hartley guinea pig plasma administered as iv at 3 mg/kg for first 20 mins of infusion followed by 10 mg/kg for second 20 mins of infusion followed by 30 mg/kg for third 20 mins of infusion by rapid equilibrium dialysis; format: ADME, organism-based, Cavia porcellus
Acinetobacter baumannii [13] = assay: Antibacterial activity against fluoroquinolone-resistant Acinetobacter baumannii T6474 by CLSI broth microdilution method; format: functional
[14] = Clearance in Wistar rat at 10 mg/kg, iv by LC-MS/MS analysis; format: ADME, organism-based; conditions: in vivo; how it was run: as §4
[15] = Inhibition of wild-type Escherichia coli DNA gyrase supercoiling activity using relaxed pBR322 DNA as substrate by ethidium bromide based agarose gel electrophoresis
Staphylococcus aureus [16] = assay: Antibacterial activity against Staphylococcus aureus ATCC 29213 by CLSI broth microdilution method; format: functional
[17] = Half-life in dog at 1 mg/kg, iv by LC-MS/MS analysis; format: ADME, organism-based, Canis lupus familiaris; conditions: in vivo
How it was run: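 Dogs given 1 mg/kg iv. Clearance (mL/min/kg) and half-life (h) derived from plasma profiles.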

[18] = Terminal half-life in Wistar rat at 10 mg/kg, iv by LC-MS/MS analysis; format: ADME, organism-based; conditions: in vivo, read-out: beta t1/2 (converted); how it was run: as §4
Cavia porcellus [19] = assay: Cardiotoxicity in Dunkin-Hartley guinea pig assessed as free plasma concentration causing effect on heart rate administered as iv at 3 mg/kg for first 20 mins of infusion followed by 10 mg/kg for second 20 mins of infusion followed by 30 mg/kg for third 20 mins of infusion by LC-MS/MS analysis; format: toxicity, organism-based; conditions: in vivo; how it was run: as §1
Enterococcus faecium = assay: Antibacterial activity against multi-drug resistant Enterococcus faecium by CLSI broth microdilution method; format: functional
[20] = Inhibition of wild-type Escherichia coli DNA topoisomerase-4 mediated supercoiled pBR322 DNA relaxation by ethidium bromide based agarose gel electrophoresis
hERG (KCNH2) [21] = target: T1, hERG (KCNH2); assay: (§5) Inhibition of human ERG assessed as reduction of K+ current; conditions: human
[22] = target: Voltage-gated inwardly rectifying potassium channel KCNH2 (Homo sapiens, UniProt Q12809); assay: as §5
Cavia porcellus [23] = assay: Cardiotoxicity in Dunkin-Hartley guinea pig assessed as free plasma concentration causing effect on QT interval administered as iv at 3 mg/kg for first 20 mins of infusion followed by 10 mg/kg for second 20 mins of infusion followed by 30 mg/kg for third 20 mins of infusion by LC-MS/MS analysis; format: toxicity, organism-based; conditions: in vivo; how it was run: as §1
Streptococcus pyogenes = assay: Antibacterial activity against Streptococcus pyogenes by CLSI broth microdilution method; format: functional
Escherichia coli = assay: Antibacterial activity against Escherichia coli by CLSI broth microdilution method; format: functional
[24] = Fraction unbound in Wistar rat plasma at 10 mg/kg, iv by rapid equilibrium dialysis; format: ADME, organism-based; how it was run: as §4
Acinetobacter baumannii [25] = assay: Antibacterial activity against multi-drug resistant Acinetobacter baumannii by CLSI broth microdilution method; format: functional
Pseudomonas aeruginosa [26] = assay: Antibacterial activity against fluoroquinolone/carbapenem-resistant Pseudomonas aeruginosa by CLSI broth microdilution method; format: functional
Enterococcus faecalis = assay: Antibacterial activity against Enterococcus faecalis by CLSI broth microdilution method; format: functional
[27] = Inhibition of wild-type Pseudomonas aeruginosa DNA topoisomerase-4 mediated supercoiled pBR322 DNA relaxation by ethidium bromide based agarose gel electrophoresis
[28] = Inhibition of wild-type Pseudomonas aeruginosa DNA gyrase supercoiling activity using relaxed pBR322 DNA as substrate by ethidium bromide based agarose gel electrophoresis
Rattus norvegicus [29] = assay: Unbound clearance in Wistar rat at 10 mg/kg, iv by LC-MS/MS analysis; format: ADME, organism-based; conditions: in vivo; how it was run: as §3
[30] = Volume of distribution at steady state in dog at 1 mg/kg, iv by LC-MS/MS analysis; format: ADME, organism-based, Canis lupus familiaris; conditions: in vivo, read-out: Vdss
How it was run: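 Dogs received a single intravenous dose of 1 mg/kg. Clearance, Vdss, terminal half-life and dose-normalized AUC were calculated from plasma concentration data.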

Rattus norvegicus [31] = assay: Dose normalized unbound AUC in Wistar rat at 10 mg/kg, iv by LC-MS/MS analysis; format: ADME, organism-based; conditions: in vivo; how it was run: as §4
Enterobacter cloacae = assay: Antibacterial activity against fluoroquinolone/carbapenem-resistant Enterobacter cloacae by CLSI broth microdilution method; format: functional
Canis familiaris = assay: Dose normalized AUC in dog at 1 mg/kg, iv by LC-MS/MS analysis; format: ADME, organism-based, Canis lupus familiaris; conditions: in vivo

T1 sequence (Q12809 whole entry): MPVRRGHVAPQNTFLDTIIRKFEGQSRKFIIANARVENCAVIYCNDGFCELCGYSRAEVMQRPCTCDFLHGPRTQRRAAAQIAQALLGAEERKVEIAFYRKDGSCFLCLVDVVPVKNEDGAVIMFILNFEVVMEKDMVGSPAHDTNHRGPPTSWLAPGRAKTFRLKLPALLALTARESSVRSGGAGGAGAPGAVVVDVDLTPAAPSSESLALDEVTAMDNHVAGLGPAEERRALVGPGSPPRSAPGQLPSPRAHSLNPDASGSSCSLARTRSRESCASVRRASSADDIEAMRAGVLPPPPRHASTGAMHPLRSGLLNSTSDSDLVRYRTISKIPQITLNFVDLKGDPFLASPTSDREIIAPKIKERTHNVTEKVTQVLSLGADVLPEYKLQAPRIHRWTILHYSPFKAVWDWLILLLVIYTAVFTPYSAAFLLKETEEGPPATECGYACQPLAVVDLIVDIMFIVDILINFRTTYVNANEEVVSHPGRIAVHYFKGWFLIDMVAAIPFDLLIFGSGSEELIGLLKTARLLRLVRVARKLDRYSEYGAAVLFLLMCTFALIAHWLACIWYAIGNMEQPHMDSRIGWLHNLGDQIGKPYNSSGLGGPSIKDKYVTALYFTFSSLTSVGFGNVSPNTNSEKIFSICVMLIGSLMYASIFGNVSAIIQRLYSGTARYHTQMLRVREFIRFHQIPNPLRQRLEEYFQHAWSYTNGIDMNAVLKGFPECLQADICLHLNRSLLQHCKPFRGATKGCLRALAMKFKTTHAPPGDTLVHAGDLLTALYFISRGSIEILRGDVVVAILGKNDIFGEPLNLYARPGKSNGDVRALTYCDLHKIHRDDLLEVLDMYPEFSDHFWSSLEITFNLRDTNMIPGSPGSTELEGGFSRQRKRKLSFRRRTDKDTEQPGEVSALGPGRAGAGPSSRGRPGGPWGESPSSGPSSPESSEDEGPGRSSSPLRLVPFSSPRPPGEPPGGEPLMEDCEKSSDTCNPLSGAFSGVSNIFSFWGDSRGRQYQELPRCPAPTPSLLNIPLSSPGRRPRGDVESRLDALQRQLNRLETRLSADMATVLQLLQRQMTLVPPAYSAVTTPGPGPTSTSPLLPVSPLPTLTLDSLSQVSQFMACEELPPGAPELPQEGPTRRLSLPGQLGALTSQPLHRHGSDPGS
Voltage-gated inwardly rectifying potassium channel KCNH2, sequence (Q12809 whole entry, the tested form may be a part): as the sequence (Q12809 whole entry) above

| SMILES | IC50 [1] | logD [2] | inhibition at 30 µM (hERG (KCNH2) [3]) | Cp(f) (Cavia porcellus [4]) | MIC (Pseudomonas aeruginosa [5]) | MIC (Citrobacter freundii) | MIC (Streptococcus pneumoniae) | MIC (Staphylococcus aureus [6]) | Drug uptake [7] | IC50 [8] | MIC (Klebsiella pneumoniae) | Vd [9] | AUC/dose (Rattus norvegicus [10]) | Drug uptake(free) [11] | fraction unbound at 20 min [12] | MIC (Acinetobacter baumannii [13]) | clearance [14] | IC50 [15] | MIC (Staphylococcus aureus [16]) | half-life [17] | other results |
| --- | --- | --- | --- | --- | --- | --- | --- | --- | --- | --- | --- | --- | --- | --- | --- | --- | --- | --- | --- | --- | --- |
| COc1ccc2ncc(F)c(C[C@H](N)[C@@H]3CC[C@@H](NCc4ccc5c(n4)NC(=O)CO5)CO3)c2n1 | 0.125 µM | 0.9 | 86% | 1800 nM | 1 µg/mL (≈ 2.07 µM) | 0.25 µg/mL (≈ 0.518 µM) | 0.125 to 2 µg/mL (≈ 0.259 to 4.14 µM) | 0.125 to 0.5 µg/mL (≈ 0.259 to 1.04 µM) | 0.5 µM | 0.125 µM | 1 to 4 µg/mL (≈ 2.07 to 8.29 µM) | 25 L/kg | 194 µg·h/mL | 0.28 µM | 0.33 | 0.125 µg/mL (≈ 0.259 µM) | 86 mL/min/kg | 0.125 µM | 0.03 µg/mL (≈ 0.0622 µM) | 2.9 h | half-life [18]: 8.8 h; Cp(f) (Cavia porcellus [19]): 530 nM; MIC (Enterococcus faecium): 0.063 to 0.5 µg/mL (≈ 0.131 to 1.04 µM); IC50 [20]: 0.03 µM; IC20 (hERG (KCNH2) [21]): 1.2 µM; IC50 [22]: 5 µM; Cp(f) (Cavia porcellus [23]): 530 nM; MIC (Streptococcus pyogenes): ≤ 0.03 µg/mL; MIC (Escherichia coli): 0.125 to 0.5 µg/mL (≈ 0.259 to 1.04 µM); fraction unbound [24]: 0.15; MIC (Acinetobacter baumannii [25]): 0.125 to 4 µg/mL (≈ 0.259 to 8.29 µM); MIC (Pseudomonas aeruginosa [26]): 1 to 2 µg/mL (≈ 2.07 to 4.14 µM); MIC (Enterococcus faecalis): 0.25 µg/mL (≈ 0.518 µM); IC50 [27]: 0.03 µM; IC50 [28]: 0.03 µM; CL free (Rattus norvegicus [29]): 573 mL/min/kg; Vd [30]: 61 L/kg; fAUC/dose (Rattus norvegicus [31]): 29 µg·h/mL; MIC (Enterobacter cloacae): 0.25 to 4 µg/mL (≈ 0.518 to 8.29 µM); AUC/dose (Canis familiaris): 34 µg·h/mL |
| COc1ccc2ccc(=O)n(C[C@H](N)[C@@H]3CC[C@@H](NCc4ccc5c(n4)NC(=O)CO5)CO3)c2n1 | 0.125 µM | 0.3 | 37% | 28000 nM | 1 µg/mL (≈ 2.08 µM) | 1 µg/mL (≈ 2.08 µM) | 0.25 to 8 µg/mL (≈ 0.52 to 16.6 µM) | 0.25 to 2 µg/mL (≈ 0.52 to 4.16 µM) | 0.31 to 0.93 µM | 0.125 µM | 8 to 16 µg/mL (≈ 16.6 to 33.3 µM) | 21 L/kg | 145 µg·h/mL | 0.27 to 0.81 µM | 0.54 | 1 µg/mL (≈ 2.08 µM) | 110 mL/min/kg | 0.125 µM | 0.25 µg/mL (≈ 0.52 µM) | 1.3 h | half-life [18]: 9.1 h; Cp(f) (Cavia porcellus [19]): 11000 nM; MIC (Enterococcus faecium): 1 to 16 µg/mL (≈ 2.08 to 33.3 µM); IC50 [20]: 0.03 µM; IC20 (hERG (KCNH2) [21]): 13 µM; IC50 [22]: 52 µM; Cp(f) (Cavia porcellus [23]): 2700 nM; MIC (Streptococcus pyogenes): ≤ 0.03 µg/mL; MIC (Escherichia coli): 0.5 to 2 µg/mL (≈ 1.04 to 4.16 µM); fraction unbound [24]: 0.236; MIC (Acinetobacter baumannii [25]): 1 to 16 µg/mL (≈ 2.08 to 33.3 µM); MIC (Pseudomonas aeruginosa [26]): 1 to 2 µg/mL (≈ 2.08 to 4.16 µM); MIC (Enterococcus faecalis): 1 µg/mL (≈ 2.08 µM); IC50 [27]: 0.03 µM; IC50 [28]: 0.125 µM; CL free (Rattus norvegicus [29]): 144 mL/min/kg; Vd [30]: 2.5 L/kg; fAUC/dose (Rattus norvegicus [31]): 34 µg·h/mL; MIC (Enterobacter cloacae): 2 to 16 µg/mL (≈ 4.16 to 33.3 µM); AUC/dose (Canis familiaris): 0.376 µg·h/mL |
